TCR CD3 inh: inhibitors of human TCR-CD3 interaction | TAMRA-labeled TCR probe fluorescence, biochemical | inhibition, % at 9.4 µM | 0.37% of 360,000 active | AID 651800;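 note: recombinant mutant TCR 2C K166C tagged with TAMRA read by polarization; 0% = receptor in buffer alone and 100% = receptor with positive control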
SIAE primary: human SIAE inhibition, primary screen | SIAE FP-Rh probe binding, fluorescence polarization | inhibition, % at 9.66 µM | 0.69% of 370,000 active | AID 1053197;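 active = inhibition above a cutoff: mean of compounds within the control limits plus 3 SD of those, cut at about 17% in these data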;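 note: 0% = plate median of compound wells and 100% = probe without SIAE protein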
Target sequence (Q9HAT2 whole entry, looked up): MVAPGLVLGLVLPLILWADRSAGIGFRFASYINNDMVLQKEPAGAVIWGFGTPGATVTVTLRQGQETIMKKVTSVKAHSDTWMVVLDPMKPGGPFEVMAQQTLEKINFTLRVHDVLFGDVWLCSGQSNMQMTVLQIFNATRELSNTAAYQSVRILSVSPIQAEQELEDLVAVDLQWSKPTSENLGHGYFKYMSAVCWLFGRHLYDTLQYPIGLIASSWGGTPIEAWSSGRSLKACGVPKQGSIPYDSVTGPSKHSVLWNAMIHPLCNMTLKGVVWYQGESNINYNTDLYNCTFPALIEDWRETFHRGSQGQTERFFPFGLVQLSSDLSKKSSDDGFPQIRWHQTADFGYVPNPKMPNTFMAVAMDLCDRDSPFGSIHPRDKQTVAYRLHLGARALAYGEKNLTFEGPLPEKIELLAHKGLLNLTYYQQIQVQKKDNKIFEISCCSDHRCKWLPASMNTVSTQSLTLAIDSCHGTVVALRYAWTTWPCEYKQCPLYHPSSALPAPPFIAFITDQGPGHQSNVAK
ABHD4 inh: inhibits mouse alpha/beta hydrolase domain 4 | Q8VD66 | purified mABHD4, FP-Rh probe fluorescence polarization | inhibition, % at 8.92 µM | 0.54% of 370,000 active;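 active = inhibition exceeding the mean over every tested compound plus 3 SD, cut at about 30% in these data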;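 note: 0% = plate median of compound wells and 100% = S159A mutant with DMSO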
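System: mouse ABHD4 enzyme, wild type / Medium: HEPES pH 7.0, NaCl, Pluronic buffer / Reagent: FP-Rh activity-based fluorescent probe / Control set: S159A mutant high control, sample median low control / Detection: fluorescence polarization with parallel and perpendicular emission, 525/598 nm / Schedule: 45 min + 60 min at 25 °C / Compound dosing: 8.92 µM, single dose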
HTRA1 inh: inhibitors of human serine peptidase HTRA1 | AID 504803 | inhibition, % at 5.96 µM | recombinant HTRA1, FP-rhodamine activity-based probe, fluorescence polarization | 0.5% of 340,000 active; in the data active = inhibition above about 36%;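 note: 0% = enzyme with DMSO and 100% = wells lacking enzyme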
rCAG binder: binds r(CAG) RNA repeats; r(CAG) RNA repeat, TO-PRO-1 dye displacement fluorescence; inhibition, % at 3 µM; 1.3% of 370,000 active;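 active = inhibition above the plate cutoff, the mean of all test compounds on that plate plus 3 SD, cut at about 35% in these data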;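 note: 0% = DMSO alone and 100% = 100 µM mitoxantrone as full dye displacement; higher means more dye released from RNA so lower well fluorescence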
BSA probe FL: BSA probe counter-screen for TCR-CD3 inhibitors | shares compounds with TCR CD3 inh | TAMRA-labeled BSA probe fluorescence counterscreen | inhibition, % at 9.4 µM | 10% of 1,200 active | AID 652035; in the data active = inhibition above about 23%;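 note: 0% = buffer low control and 100% = reference high control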
TCR-CD3 inh conf: confirmation of human TCR-CD3 interaction inhibitors. 48% of 1,200 active. TAMRA-labeled TCR probe fluorescence binding assay. shares compounds with TCR CD3 inh. inhibition, % at 9.4 µM
Active calls of the source: *. Rows were chosen to be rich in hits. Some 2.5% of all compounds tested hit in one or more screens of this group. Cut-off read from the data, not from the text of the source, unless noted: active = inhibition above about 19%; inactive = the rest.

Results for COc1ccc(-c2cnnn2-c2ccc(NC(=O)c3ccc(S(=O)(=O)N4CCCCC4)cc3)cc2)cc1 ?
TCR CD3 inh: 24.0*; SIAE primary: -81.7; ABHD4 inh: -59.6; HTRA1 inh: -64.1; rCAG binder: 16.0; BSA probe FL: 28.7*; TCR-CD3 inh conf: 39.0*

What do the screens show for `COc1ccc(C(=O)NNC(=O)c2ccc3ccccc3c2O)cc1`?
TCR CD3 inh: 37.9*; SIAE primary: 13.8; ABHD4 inh: 6.1; HTRA1 inh: 3.9; rCAG binder: 2.4; BSA probe FL: -10.7; TCR-CD3 inh conf: 37.8*

How did COc1cc(NS(=O)(=O)c2ccc(NC(=S)NC(=O)C(C)(C)C)cc2)nc(OC)n1 do in these assays?
TCR CD3 inh: 2.6; SIAE primary: 3.2; ABHD4 inh: 0.5; HTRA1 inh: -4.1; rCAG binder: 9.6

Results for COc1cc(OC)cc(C(=O)NNC(=O)c2cc3ccccc3cc2O)c1 ?
TCR CD3 inh: 25.9*; SIAE primary: 9.8; ABHD4 inh: -8.4; HTRA1 inh: 9.0; rCAG binder: 29.8; BSA probe FL: -11.2; TCR-CD3 inh conf: 18.7

Results for Cc1c(C#N)c(N)nc2c3c(sc12)NC(=O)CC3c1ccc(Cl)cc1 (stereo unspecified) ?
TCR CD3 inh: 2.2; SIAE primary: 12.5; ABHD4 inh: 8.2; HTRA1 inh: -16.4; rCAG binder: 7.5

What do the screens show for `O=C(NCCN1CCOCC1)c1cc(-c2ccc(Cl)s2)nc2ccccc12`?
TCR CD3 inh: -5.8; SIAE primary: -8.2; ABHD4 inh: -2.4; HTRA1 inh: -4.9; rCAG binder: 3.0

What do the screens show for `COc1cc2c(cc1OC)-c1cc3ccc(OC)c(OC)c3c[n+]1CC2`?
TCR CD3 inh: 6.2; SIAE primary: 5.5; ABHD4 inh: 1.5; HTRA1 inh: -2.9; rCAG binder: 5.8

How did Cc1ccc(Nc2nc(C)cs2)cc1 do in these assays?
TCR CD3 inh: 7.4; SIAE primary: 3.4; ABHD4 inh: -0.3; HTRA1 inh: 2.6; rCAG binder: 1.2

How did Cc1cc(CNC(=O)C2(C(F)(F)F)CC(CCCO)CCCO2)nn1C (stereo unspecified) do in these assays?
TCR CD3 inh: -3.5; SIAE primary: 2.9; ABHD4 inh: -1.7; HTRA1 inh: 2.0; rCAG binder: 0.3

What do the screens show for `O=C(NC1CCCCCC1)C1CCN(S(=O)(=O)c2c(Cl)cccc2Cl)CC1`?
TCR CD3 inh: 0.9; SIAE primary: 12.7; ABHD4 inh: 1.5; HTRA1 inh: 0.1; rCAG binder: 3.6

Results for Cc1cc(=O)oc2c(CN3CCC(C)CC3)c(O)c(Cl)cc12 ?
TCR CD3 inh: 24.9*; SIAE primary: 26.1*; ABHD4 inh: 28.4; HTRA1 inh: 11.5; rCAG binder: -1.3; BSA probe FL: 33.3*; TCR-CD3 inh conf: 35.3*

How did COc1ccc(C(=O)Nc2nnc(CC(=O)N/N=C/c3ccc(O)cc3O)s2)cc1 do in these assays?
TCR CD3 inh: 23.4*; SIAE primary: 10.5; ABHD4 inh: -2.6; HTRA1 inh: 6.7; rCAG binder: 7.4; BSA probe FL: -6.1; TCR-CD3 inh conf: 35.4*

Results for CC(C)NC(=O)CN(Cc1ccc2c(c1)OCO2)C(=O)CCC(=O)Nc1ccccn1 ?
TCR CD3 inh: -8.3; SIAE primary: 9.0; ABHD4 inh: -2.4; HTRA1 inh: 0.3; rCAG binder: -5.6

Results for CCCCN(C(=O)c1cccc(-n2cccc2)c1)c1c(N)n(CCCC)c(=O)[nH]c1=O ?
TCR CD3 inh: 38.5*; SIAE primary: -1.6; ABHD4 inh: 0.2; HTRA1 inh: -9.9; rCAG binder: 28.7; BSA probe FL: -8.6; TCR-CD3 inh conf: 10.0

What do the screens show for `Cc1ccc(NS(=O)(=O)c2cc(NC(=O)C(C)Oc3ccccc3)ccc2C)c(C)c1` (stereo unspecified)?
TCR CD3 inh: -3.5; SIAE primary: -13.6; ABHD4 inh: -20.5; HTRA1 inh: -52.7; rCAG binder: 0.5

What do the screens show for `CCCCOCCCNC(=O)C[C@@H]1C[C@@]2(C(=O)OCC)CCC=C2N(Cc2ccc(Cl)cc2Cl)C1=O`?
TCR CD3 inh: 6.1; SIAE primary: -5.6; ABHD4 inh: -10.9; rCAG binder: 0.4

Results for O=C(NNC(=O)c1ccccc1O)c1ccc(Cl)c(S(=O)(=O)N2CCCCC2)c1 ?
TCR CD3 inh: 27.0*; SIAE primary: 8.1; ABHD4 inh: 13.1; HTRA1 inh: 35.3; rCAG binder: 18.6; BSA probe FL: -10.0; TCR-CD3 inh conf: 19.8*

How did Cc1ccc(NC(=O)Nc2cnc3ccccc3c2)cc1 do in these assays?
TCR CD3 inh: 3.0; SIAE primary: -3.0; ABHD4 inh: -10.2; HTRA1 inh: -11.2; rCAG binder: 12.4

How did Cc1ccc(NC(=O)NNC(=O)c2cc3ccccc3cc2O)cc1 do in these assays?
TCR CD3 inh: 31.7*; SIAE primary: 1.6; ABHD4 inh: -3.9; HTRA1 inh: 18.0; rCAG binder: 19.9; BSA probe FL: -1.5; TCR-CD3 inh conf: 21.0*

Results for O=S(=O)(c1ccc(NC(=S)NCCC(c2ccccc2)c2ccccc2)cc1)N1CCOCC1 ?
TCR CD3 inh: 32.8*; SIAE primary: -230.0; ABHD4 inh: -100.7; HTRA1 inh: -72.8; rCAG binder: 12.5; BSA probe FL: 14.1; TCR-CD3 inh conf: 17.6

What do the screens show for `CCNc1nc(NC(C)C)nc(N(C#N)CC(=O)OC)n1`?
TCR CD3 inh: 22.0*; SIAE primary: 4.9; ABHD4 inh: -8.4; HTRA1 inh: 3.0; rCAG binder: 15.4; BSA probe FL: 4.2; TCR-CD3 inh conf: 3.7

Results for COc1ccc(S(=O)(=O)N2CCN(CC(=O)c3ccc(O)c(O)c3)CC2)cc1 ?
TCR CD3 inh: 24.9*; SIAE primary: 10.9; ABHD4 inh: 14.8; HTRA1 inh: 19.0; rCAG binder: 9.8; BSA probe FL: -4.0; TCR-CD3 inh conf: 18.0

What do the screens show for `O=C(NNC(=O)OCc1ccccc1)OCc1ccccc1`?
TCR CD3 inh: 111.4*; SIAE primary: 13.3; ABHD4 inh: 9.1; HTRA1 inh: 3.3; rCAG binder: 0.7; BSA probe FL: -7.7; TCR-CD3 inh conf: -3.0

How did C=CCn1c(-c2ccco2)n[nH]c1=S do in these assays?
TCR CD3 inh: 54.1*; SIAE primary: -4.6; ABHD4 inh: -0.7; HTRA1 inh: 5.5; rCAG binder: 3.0; BSA probe FL: 1.0; TCR-CD3 inh conf: -0.1

How did O=C(c1ccccc1)c1ccc2nc(-c3ccc(NC(=O)c4ccccc4Br)cc3)[nH]c2c1 do in these assays?
TCR CD3 inh: 33.6*; SIAE primary: -110.3; ABHD4 inh: -87.6; HTRA1 inh: -81.8; rCAG binder: 15.6; BSA probe FL: 11.8; TCR-CD3 inh conf: 12.1

Results for O=C(Nc1nnc([C@H]2C[C@H](O)[C@@H](CO)O2)s1)c1cccc(Oc2ccccc2)c1 ?
TCR CD3 inh: 21.4*; SIAE primary: 3.1; ABHD4 inh: 4.3; rCAG binder: 5.9; BSA probe FL: -0.9; TCR-CD3 inh conf: 5.2

How did COc1cc(/C=N/NC(=O)c2ccc(-c3ccccc3)cc2)cc(OC)c1OC do in these assays?
TCR CD3 inh: 3.3; SIAE primary: 2.0; ABHD4 inh: 0.7; HTRA1 inh: -16.7; rCAG binder: 12.2

Bioassay records: PubChem, The Scripps Research Institute Molecular Screening Center
